Data taken from ChEMBL document CHEMBL2203094, “Ramariolides A-D, antimycobacterial butenolides isolated from the mushroom Ramaria cystidiophora” (J Nat Prod, 2012).
≈ marks a conversion by molar mass, not a printed value. Calls of active or inactive are those of the source. The calls are words filed in the database; no cut-off is given here.

Assays:
[1] = tested on: Mycolicibacterium smegmatis; assay: Antimicrobial activity against Mycobacterium smegmatis str. MC2 155 by broth dilution method; type: functional
Summary of the method: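 M. smegmatis mc2155 grown and assayed at 37 °C in NE13 medium. Broth dilution with twofold serial dilutions, top concentration 128 μg/mL, run in triplicate. Resazurin read-out; MIC is the lowest concentration preventing the blue-to-pink change. For MBC, each well was subcultured into fresh medium before resazurin was added, then read the same way.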

Staphylococcus aureus = assay: Antimicrobial activity against Staphylococcus aureus RN4220 at 50 ug after 16 to 18 hrs by disk diffusion method; type: functional; settings: read-out: DIZ
Summary of the method: (§1)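 Disk diffusion: strains grown at 37 °C in NE13 medium. Agar plates swabbed from 10^6 cells/mL suspensions; 6 mm paper disks loaded with 50 μg compound; growth-inhibition zones measured after 16−18 h.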

Micrococcus luteus = assay: Antimicrobial activity against Micrococcus luteus JVC1154 at 50 ug after 16 to 18 hrs by disk diffusion method; type: functional; settings: read-out: DIZ; summary of the method: as §1
[2] = tested on: Mycobacterium tuberculosis; assay: Antimicrobial activity against Mycobacterium tuberculosis H37Rv by MTT assay; type: functional, organism-based
Summary of the method: (§2)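 Strains were grown in Middlebrook 7H9 with 0.2% glycerol and 10% ADC; tyloxapol was omitted in assays. Inoculum of 10^5 cells/mL was exposed to 2-fold serial dilutions at 37 °C in 5% CO2 for 7 d. MTT (2.5 mg/mL) was then added for 24 h, followed by 10% Na lauryl sulfate, and OD570 read after 24 h. IC50 came from a four-parameter log2 dose-response fit, in triplicate.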

[3] = tested on: Mycobacterium tuberculosis; assay: Antimicrobial activity against Mycobacterium tuberculosis str. Erdman by MTT assay; type: functional; summary of the method: as §2
[4] = tested on: Mycobacterium tuberculosis; assay: Antimicrobial activity against Mycobacterium tuberculosis CDC1551 by MTT assay; type: functional; summary of the method: as §2
Acinetobacter baumannii = assay: Antimicrobial activity against Acinetobacter baumannii ATCC 19606; type: functional, organism-based; settings: ATCC 19606 = CIP 70.34 = JCM 6841
Summary of the method: (§3)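 Disk diffusion spectrum test: agar plates swabbed from 10^6 cells/mL suspensions of each strain; 6 mm paper disks carrying 50 μg compound; inhibition zone sizes read after 16−18 h.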

Pseudomonas aeruginosa = assay: Antimicrobial activity against Pseudomonas aeruginosa PAO1; type: functional, organism-based; summary of the method: as §3
Escherichia coli = assay: Antimicrobial activity against Escherichia coli O157:H7; type: functional, organism-based
Salmonella typhimurium = assay: Antimicrobial activity against Salmonella typhimurium ATCC 14028; type: functional, organism-based; settings: Salmonella enterica subsp. enterica serovar Typhimurium; summary of the method: as §3

SMILES	MIC [1] [µg/mL]	zone of inhibition at 50 µg/disc (Staphylococcus aureus) [mm]	zone of inhibition at 50 µg/disc (Micrococcus luteus) [mm]	IC50 [2] [µg/mL]	MIC [2] [µg/mL]	IC50 [3] [µg/mL]	MIC [3] [µg/mL]	IC50 [4] [µg/mL]	MIC [4] [µg/mL]	Activity (Acinetobacter baumannii)	Activity (Pseudomonas aeruginosa)	Activity (Escherichia coli)	Activity (Salmonella typhimurium)
NNC(=O)c1ccncc1 [ISONIAZID]	8 (≈ 58.3 µM)	–	–	–	–	–	–	–	–	–	–	–	–
CCCCCCCCCC[C@H](O)[C@@H]1O[C@]12C=CC(=O)O2 [RAMARIOLIDE A]	8 (≈ 28.3 µM)	15	18	53 (≈ 188 µM)	64 (≈ 227 µM)	53 (≈ 188 µM)	64 (≈ 227 µM)	53 (≈ 188 µM)	64 (≈ 227 µM)	inactive	inactive	inactive	inactive
CN[C@@H]1[C@H](O)[C@H](NC)[C@H]2O[C@@]3(O)C(=O)C[C@@H](C)O[C@H]3O[C@@H]2[C@H]1O [SPECTINOMYCIN]	32 (≈ 96.3 µM)	–	–	–	–	–	–	–	–	–	–	–	–
